In the library only some 2.1% were active in any assay of this set; here they are far more common.
DENV2 CPE rescue: inhibitors of DENV2 cytopathic effect, primary screen, cell-based, plate reader, single concentration. CPE inhibition, % at 9.99 µM. 350,000 tested, 1.7% active. DENV2-infected cells, cytopathic effect rescue; in the data active = CPE inhibition above about 20%, passing the limit was not always enough; inconclusive = no clear call, values can overlap the other calls; tested in BHK-21 cells;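 note: 0% = median of neutral control wells and 100% = median of positive control wells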
Cneo AK release: Cryptococcus neoformans cell lysis inducers, primary screen, AK release luminescence, single concentration. lysis activity, % at 15 µM. C. neoformans lysis, adenylate kinase release luminescence, 4 h; normalised: neutral wells 0, clomiphene wells 100. 360,000 tested, 0.2% active. AID 651654, 2012;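 active = mean lysis activity across replicates of at least 80%, whatever share of replicates individually reach that level; inactive = mean lysis activity below 80%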
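Material: C. neoformans cells | Amount: Yeast cell density of 5 × 10^6 cells/mL | Medium: Fresh YPD growth medium | Dosing: Single dose | Times: Static 4 h at 37 °C with compound, 1 h detection | Detection: AK luminescence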
C2C12 statin: suppressors of statin myotoxicity in C2C12 myotubes, primary screen, cell-based, single point, plate reader | 330,000 tested, 0.78% active | rescue of ATP level, % at 7.49 µM | AID 602340, 2012 | C2C12 myotubes + simvastatin, ATP luminescence, 48 h; scaled: DMSO 0, geranylgeraniol control 100;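 active = mean ATP rescue above about 67%, or every replicate alone reaching that limit, limit read from the data, passing the limit was not always enough; inconclusive = no clear call, values can overlap the other calls; inactive = mean under the limit and some replicate under it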;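 note: myotubes were challenged with 10 µM simvastatin during compound exposure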
XiGFP reactiv: activators of inactive X chromosome reactivation, primary screen, imaging, XiGFP fibroblasts, GFP high-content imaging, set 2; XiGFP mouse fibroblasts, % GFP-positive cells imaging, 3 d; cells co-treated with 5-aza-dC sensitizer; scaled so ellipticine positive control = 100%; activation, % at 7.58 µM; 360,000 tested, 0.055% active;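 active = mean normalized replicate activation at least 10% and every replicate at or above 10%; inconclusive = only one of the two criteria met; inactive = mean below 10% and not all replicates reach 10%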;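 note: 0% = median of on-plate neutral control wells and 100% = ellipticine 6 µM median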
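Material: XiGFP fibroblasts, SV40-immortalized. Buffer or medium: DMEM plus 5-aza-dC sensitizer. Compound: single concentration per compound, delivered by pin transfer. Times: 3 days compound exposure. Controls: ellipticine 6 µM.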
Starred values were filed as active, the others as inactive; ? = inconclusive; . = not tested or not shown.

SMILES	DENV2 CPE rescue	Cneo AK release	C2C12 statin	XiGFP reactiv
O=C(C[C@H]1CC[C@@H](NC(=O)NC2CCCCC2)[C@H](CO)O1)NCc1ccc(F)cc1	-1	-1	0	0
Cc1ccc(S(=O)(=O)N(C)C[C@H]2Oc3ccc(N(C)C)cc3CC(=O)N([C@H](C)CO)C[C@@H]2C)cc1	-1	2	10	0
COc1ccc(C#Cc2ccc3c(c2)O[C@H](CN(C)C(C)=O)[C@@H](C)CN([C@@H](C)CO)S3(=O)=O)cc1	?	98*	-10	-1
COc1ccc2c(c1)c(C(=O)OCCN(C)C)c(C)n2C	.	-1	105*	.
CCOC(=O)[C@]12CCC=C1N(Cc1cccc3ccccc13)C(=O)[C@H](CC(=O)N1CCCC1)C2	37*	.	.	0
C[C@H](CO)N1C[C@H](C)[C@H](CN(C)Cc2ccc3c(c2)OCO3)Oc2ccc(NC(=O)c3ccncc3)cc2CC1=O	11	4	3	0
C[C@@H]1CN([C@@H](C)CO)C(=O)c2cc(NC(=O)Nc3ccccc3)ccc2O[C@@H](C)CCCCO[C@H]1CN(C)S(=O)(=O)c1ccc(Cl)cc1	-1	-6	.	0
C[C@H]1CCCCO[C@H](CN(C)C(=O)Nc2cccc3ccccc23)[C@@H](C)CN([C@@H](C)CO)C(=O)c2cc(NS(=O)(=O)c3cccs3)ccc2O1	-4	-1	-73	0
Cn1cc([N+](=O)[O-])c(C(=O)Nc2ccc(C(=O)N3CCCCC3)cc2)n1	39*	.	.	0
C[C@@H]1CN([C@@H](C)CO)S(=O)(=O)c2ccc(-c3ccncc3)cc2O[C@H]1CN(C)C(=O)CC1CC1	85*	9	-3	1
CCO[C@H]1OC(C(=O)N2CCCC2)=C[C@@H](c2ccc(Br)cc2)[C@@H]1CCCO	3	2	.	.
COc1ccc(-c2nc(N)n[nH]2)cc1	.	0	-7	.
C[C@@H]1CCCCO[C@H](CN(C)C(=O)C2CCCCC2)[C@@H](C)CN([C@H](C)CO)C(=O)c2cc(NC(=O)Nc3ccc(F)cc3)ccc2O1	2	0	.	0
O=C(N[C@@H]1CC[C@H](CCNC(=O)C2CCCCC2)O[C@@H]1CO)c1ccncc1	0	-2	-4	0
CCC1(C)Cc2ccccc2C(=S)N1 (stereo unspecified)	-7	2	88*	0
CCc1ccc(CCC(=O)Nc2sc(C)c(C)c2C(=O)OC)o1	4	-3	94*	.
COCCNC(=O)c1ccc(CS(=O)(=O)c2c(Cl)cccc2Cl)o1	58*	0	-2	0
C[C@H]1CN([C@@H](C)CO)S(=O)(=O)c2ccc(C#CCN(C)C)cc2O[C@@H]1CN(C)Cc1ccccc1F	-16	2	-100	-1
CN(C)C(=O)C[C@H]1CC[C@@H]2[C@H](COC[C@@H](O)CN2CC2CCCC2)O1	12	-2	-5	0
C[C@H](CO)N1C[C@H](C)[C@@H](CN(C)C(=O)Nc2ccc3c(c2)OCO3)Oc2ccc(NS(C)(=O)=O)cc2CC1=O	31*	2	-33	0
COc1ccc(C#Cc2ccc3c(c2)O[C@H](CN(C)C(C)=O)[C@H](C)CN([C@H](C)CO)S3(=O)=O)cc1	11	-1	15	-1
CCC[C@@H]1CCCO[C@@](C(=O)NCc2ccccn2)(C(F)(F)F)C1	69*	-5	-12	0
Cc1ccc(S(=O)(=O)N2CC[C@@H]3[C@@H](CO)Nc4ccc(C#Cc5ccc(F)cc5)cc4[C@@H]32)cc1	-4	11	-1	0
C[C@@H]1CN([C@@H](C)CO)C(=O)Cc2cc(NC(=O)Cc3ccccc3)ccc2O[C@@H]1CN(C)Cc1ccc(Cl)c(Cl)c1	66*	3	64	0
CC(SC(C)C(=O)NN=Cc1cccc(Cl)c1)C(=O)NN=Cc1cccc(Cl)c1 (stereo unspecified)	?	0	-7	0
SMILES	DENV2 CPE rescue	Cneo AK release	C2C12 statin	XiGFP reactiv
CN(C(=O)c1cccc(C#N)c1)c1nnc(-c2ccncc2)s1	.	1	.	.
COc1cc(NC(=O)CSCC(=O)N(C)C2CCCCC2)cc(OC)c1	?	1	2	0
C[C@H](CO)N1C[C@H](C)[C@@H](CN(C)C(=O)Nc2ccc(C(F)(F)F)cc2)Oc2c(NC(=O)Nc3ccccc3)cccc2C1=O	-3	-1	-9	-1
O=C(N[C@H]1CC[C@H](CCNS(=O)(=O)c2ccc(Cl)cc2)O[C@H]1CO)c1cccc(F)c1	55*	52	18	0
CC(=O)c1ccc(NC(=O)Nc2sc(NS(=O)(=O)c3ccccc3)nc2C)cc1	2	0	100*	0
O=C(C[C@@H]1CC[C@@H]2[C@H](COC[C@@H](O)CN2C(=O)C2CC2)O1)NCc1ccncc1	4	-2	-4	0
C[n+]1c2cc(N)ccc2cc2ccc(N)cc21	-1	-4	-96	53*
CCC(=O)N1C[C@@H](C)[C@H](OC)CN(C)C(=O)c2ccc(NC(=O)c3ccc(OC)cc3)cc2OC[C@H]1C	2	0	10	0
Cc1noc(C)c1S(=O)(=O)Nc1ccc2c(c1)C(=O)N([C@@H](C)CO)C[C@H](C)[C@H](CN(C)S(=O)(=O)c1cccs1)OCCCC[C@H](C)O2	2	-2	-5	0
Cc1cc(OCC(O)CNC(C)c2ccccc2)ccc1C(C)C (stereo unspecified)	39*	4	12	0
CC1(C)CC(=O)C2=C(C1)c1c(ccc3ccccc13)NC2c1ccc(Br)o1 (stereo unspecified)	.	-1	107*	.
O=C(COc1ncnc2cc(Cl)ccc12)c1ccc2c(c1)OCCO2	5	-1	-1	0
Cc1ccc(-n2nc3c(=O)n(CC(=O)NCc4cccs4)nc(C)c3c2C)cc1	54*	-5	18	0
COc1ccc(-c2ccccc2)cc1NC(=O)c1cccs1	49*	-5	-19	0
O=C(NCCc1ccccc1)[C@@H]1[C@@H](CO)[C@@H]2Cn3c(cccc3=O)[C@H]1N2Cc1ccccn1	3	2	-7	0
C[C@@H]1CN([C@@H](C)CO)C(=O)Cc2cc(NC(=O)Nc3ccc(C(F)(F)F)cc3)ccc2O[C@H]1CN(C)S(=O)(=O)c1cccs1	35*	-2	-22	0
CC1=NN(c2cccc(F)c2)C(=O)/C1=C/c1ccc(N(C)C)cc1	1	-1	4	0
C[C@@H]1CN([C@H](C)CO)C(=O)c2cc(NC(=O)CCC(F)(F)F)ccc2O[C@@H](C)CCCCO[C@@H]1CN(C)CC1CCCCC1	-12	-1	.	0
C[C@@H]1CN([C@@H](C)CO)C(=O)c2cc(NS(=O)(=O)c3ccc(F)cc3)ccc2O[C@@H](C)CCCCO[C@@H]1CN(C)C(=O)CCCN(C)C	83*	-4	.	0
C[C@H](CO)N1C[C@H](C)[C@H](CN(C)Cc2ccc(F)cc2)Oc2ncc(C#Cc3cccnc3)cc2C1=O	3	2	3	0
COc1cccc(NC(=O)N2[C@@H]3CNC[C@H]2C3c2ccc(-c3cccc(OC)c3)cc2)c1 (stereo partly specified)	-5	.	.	0
